Published values pooled from the literature.
Compare with care: the assays were run in different laboratories.
Target: Mitogen-activated protein kinase kinase kinase 3 (MAP3K3, Homo sapiens, UniProt Q99759)
Sequence (Q99759 1-626, as in one of the studies): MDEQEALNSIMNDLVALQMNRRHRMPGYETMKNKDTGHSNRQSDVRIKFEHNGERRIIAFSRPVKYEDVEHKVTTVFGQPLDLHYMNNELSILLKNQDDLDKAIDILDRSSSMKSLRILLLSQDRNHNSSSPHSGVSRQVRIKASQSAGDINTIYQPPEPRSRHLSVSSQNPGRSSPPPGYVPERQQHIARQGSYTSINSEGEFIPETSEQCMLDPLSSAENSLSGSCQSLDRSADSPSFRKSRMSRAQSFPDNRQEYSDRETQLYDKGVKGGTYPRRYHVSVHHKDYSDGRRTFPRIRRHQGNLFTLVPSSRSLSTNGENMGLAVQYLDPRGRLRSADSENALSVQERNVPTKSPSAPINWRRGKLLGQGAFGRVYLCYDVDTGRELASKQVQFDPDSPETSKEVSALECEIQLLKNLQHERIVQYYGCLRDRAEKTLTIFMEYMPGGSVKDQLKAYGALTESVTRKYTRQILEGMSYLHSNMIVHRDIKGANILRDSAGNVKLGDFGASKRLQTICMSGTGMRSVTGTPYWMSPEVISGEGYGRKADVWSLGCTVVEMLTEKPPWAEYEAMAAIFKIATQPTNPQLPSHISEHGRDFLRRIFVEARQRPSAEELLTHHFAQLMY

C#Cc1cc(-c2cc(Nc3nc(N[C@@H](C)c4ccc(F)cn4)ncc3Cl)n[nH]2)ccc1C=O
inhibition (enzyme activity; inhibitor; 0.2 µM): 48.8%

CC#CC(=O)N1CCC[C@H]1c1nc(-c2ccc(C(=O)Nc3ccccn3)cc2)c2c(N)nccn12
inhibition (enzyme activity; inhibitor; 1 µM): 25%

C[C@H]1CC[C@H](n2c3cnccc3c3cnc(Nc4ccc5c(n4)CCN(C(=O)CO)C5)nc32)CC1
remaining binding (binding; competition with immobilised ligand; 1 µM): 81%

CC(C)S(=O)(=O)c1ccc2nccc(Nc3ccc4sc(C5CCCC5)nc4c3)c2c1
activity vs control (enzyme activity; inhibitor; 1 µM): 105%

CO[C@@H]1[C@H](N(C)C(=O)c2ccccc2)C[C@H]2O[C@]1(C)n1c3ccccc3c3c4c(c5c6ccccc6n2c5c31)C(=O)NC4
inhibition (enzyme activity; inhibitor; 1 µM): 86%

C1=C/COCc2cc(ccc2OCCN2CCCC2)Nc2nccc(n2)-c2cccc(c2)COC/1
remaining binding (binding; 0.1 µM): 53%

Cc1cc(O)c(-c2ccc([C@@H](C)CN(C)C)cc2)c2c1[nH]c(=O)c1sccc12
inhibition (enzyme activity; inhibitor; 0.1 µM): 0.395%

CCCCC(=O)Nc1ccc(-c2ccc3ncn(CCC)c(=O)c3c2)cn1
remaining binding (binding; competition with immobilised ligand; 0.5 µM): 100%

CN1CCN(C(=O)c2ccc(NC(=O)Nc3ccc(N(C)c4ccnc(Nc5ccc(CS(C)(=O)=O)cc5)n4)cc3)cc2)CC1
remaining binding (binding; competition with immobilised ligand; 1 µM): 57%
